Assay results reported in ChEMBL document CHEMBL3243926, “Prodrugs of 9-beta-D-arabinofuranosyladenine. 1. Synthesis and evaluation of some 5'-(O-acyl) derivatives” (J Med Chem, 1978).
pKi: −log10 of the molar value. In brackets after ≈: the same amount, converted by molar mass.

How the values were obtained:
[1] = tested on: Human alphaherpesvirus 1; experiment: Antiviral activity against HSV-1 assessed at 6.5 ug/ml by plaque reduction assay relative to control; type: functional; parameters: scale not given: the % may be the effect or the level left
[2] = biological target: T1, Adenosine deaminase (Bos taurus, UniProt P56658); experiment: Stability of the compound assessed as calf mucosal adenosine deaminase-mediated drug metabolism; type: ADME; conditions: cattle
T1 sequence (P56658 whole entry): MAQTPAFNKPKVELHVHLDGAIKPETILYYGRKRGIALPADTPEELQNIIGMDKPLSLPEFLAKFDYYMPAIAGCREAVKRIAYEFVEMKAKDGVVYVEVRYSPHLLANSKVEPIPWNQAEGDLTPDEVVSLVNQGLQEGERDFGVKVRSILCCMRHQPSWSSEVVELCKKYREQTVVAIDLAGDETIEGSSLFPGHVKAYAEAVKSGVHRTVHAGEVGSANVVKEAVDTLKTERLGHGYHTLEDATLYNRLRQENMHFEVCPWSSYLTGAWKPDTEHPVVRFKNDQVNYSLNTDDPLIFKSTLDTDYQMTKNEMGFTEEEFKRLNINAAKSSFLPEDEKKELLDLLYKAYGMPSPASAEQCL

[3] = Aqueous solubility of the compound at 0.1 M phosphate buffer after 16 hrs by UV spectrometry; type: physicochemical
How it was run: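 Excess solid (10 mg) was agitated for 16 h with 5 mL of 0.1 M phosphate buffer. The mixture was filtered through sintered glass to remove undissolved solid. Dissolved concentration was determined from UV absorbance against values previously determined in buffer.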

[4] = tested on: Human alphaherpesvirus 1; experiment: Antiviral activity against HSV-1 assessed at 17 ug/ml by plaque reduction assay relative to control; type: functional; parameters: scale not given: the % may be the effect or the level left
[5] = tested on: Human alphaherpesvirus 1; experiment: Antiviral activity against HSV-1 assessed at 6 ug/ml by plaque reduction assay relative to control; type: functional; parameters: scale not given: the % may be the effect or the level left
[6] = Aqueous stability of the compound assessed as hydrolysis rate at 25 degC by Arrhenius plot; type: physicochemical; conditions: buffer
How it was run: (§1)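 Ester hydrolysis was followed at pH 6.56 at 60, 80 and 100 °C by HPLC (40:60 methanol-water, 254-nm detection). First-order rates came from log[ester] vs time. An Arrhenius plot of log rate vs reciprocal temperature (K) was extrapolated to 25 °C.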

[7] = tested on: Human alphaherpesvirus 1; experiment: Antiviral activity against HSV-1 assessed at 0.6 ug/ml by plaque reduction assay relative to control; type: functional; parameters: scale not given: the % may be the effect or the level left
[8] = biological target: T1, Adenosine deaminase; experiment: Inhibition of calf mucosal adenosine deaminase
[9] = Aqueous stability of the compound assessed as time required for 10% decomposition at 25 degC by Arrhenius plot; type: physicochemical; conditions: buffer; how it was run: as §1
[10] = Half life of the compound; type: physicochemical
[11] = tested on: Human alphaherpesvirus 1; experiment: Antiviral activity against HSV-1 assessed at 7 ug/ml by plaque reduction assay relative to control; type: functional; parameters: scale not given: the % may be the effect or the level left
[12] = tested on: Human alphaherpesvirus 1; experiment: Antiviral activity against HSV-1 assessed at 20 ug/ml by plaque reduction assay relative to control; type: functional; parameters: scale not given: the % may be the effect or the level left
[13] = tested on: Human alphaherpesvirus 1; experiment: Antiviral activity against HSV-1 assessed at 2 ug/ml by plaque reduction assay relative to control; type: functional; parameters: scale not given: the % may be the effect or the level left

Structure (SMILES)	Activity [1] [%]	Stability [2]	solubility at 16 h [3] [µg/mL]	Activity [5] [%]	further results
CC(C)(C)CC(=O)OC[C@H]1O[C@@H](n2cnc3c(N)ncnc32)[C@@H](O)[C@@H]1O	10	Stable	7800 (≈ 21.3 mM)	–	–
CC(=O)OC[C@H]1O[C@@H](n2cnc3c(N)ncnc32)[C@@H](O)[C@@H]1O	–	–	6600 (≈ 21.3 mM)	–	Activity [4]: 86%
CCCCC(=O)OC[C@H]1O[C@@H](n2cnc3c(N)ncnc32)[C@@H](O)[C@@H]1O	–	Stable	8400 (≈ 23.9 mM)	100	Drug degradation [6]: 5.4 ×10⁻⁶ /hr; Activity [7]: 90%; pKi [8]: 4.96; Time [9]: 2.25 yr
CCCCCC(=O)OC[C@H]1O[C@@H](n2cnc3c(N)ncnc32)[C@@H](O)[C@@H]1O	25	Stable	2500 (≈ 6.84 mM)	–	–
Nc1ncnc2c1ncn2[C@@H]1O[C@H](COC=O)[C@@H](O)[C@@H]1O	–	–	–	–	half-life [10]: 240 h
CCC(=O)OC[C@H]1O[C@@H](n2cnc3c(N)ncnc32)[C@@H](O)[C@@H]1O	–	–	9200 (≈ 28.5 mM)	83	–
Nc1ncnc2c1ncn2[C@@H]1O[C@H](COC(=O)CCc2ccccc2)[C@@H](O)[C@@H]1O	–	–	1500 (≈ 3.76 mM)	–	Activity [11]: 29%
CC(C)(C)C(=O)OC[C@H]1O[C@@H](n2cnc3c(N)ncnc32)[C@@H](O)[C@@H]1O	–	Stable	7000 (≈ 19.9 mM)	–	Activity [12]: 11%
CC(C)CC(=O)OC[C@H]1O[C@@H](n2cnc3c(N)ncnc32)[C@@H](O)[C@@H]1O	–	Stable	19800 (≈ 56.4 mM)	–	Activity [11]: 53%
CCCC(=O)OC[C@H]1O[C@@H](n2cnc3c(N)ncnc32)[C@@H](O)[C@@H]1O	–	–	16100 (≈ 47.7 mM)	67	–
Nc1ncnc2c1ncn2[C@@H]1O[C@H](CO)[C@@H](O)[C@@H]1O [VIDARABINE]	63	–	–	54	Activity [13]: 64%; Activity [12]: 69%; Activity [4]: 100%; Activity [11]: 63%; Activity [7]: 0%
CCCCCCCC(=O)OC[C@H]1O[C@@H](n2cnc3c(N)ncnc32)[C@@H](O)[C@@H]1O	–	–	100 (≈ 0.254 mM)	–	Activity [13]: 45%
Nc1ncnc2c1ncn2[C@@H]1O[C@H](COC(=O)c2ccccc2)[C@@H](O)[C@@H]1O	71	–	80 (≈ 0.215 mM)	–	–
